# Assays:
# [1] = test system: Mus musculus; assay: Toxicity day evaluation was carried out on day 5 for animal dosed with 100 mg/kg compound; 6/6; format: organism-based; design: dose 100 mg/kg; details: in vivo
# [2] = test system: Mus musculus; assay: Body weight difference (BWD) of test animals administered with 100 mg/kg compound is determined on day 14 for M5076 minus 1 tumor cells; format: functional
# Method in brief: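 M5076 sarcoma: 10^6 cells inoculated ip on day 0 in B6C3F1 mice. Fresh saline suspension dosed ip every fourth day, on days 1, 5, 9 and 13. Body weight difference in g (treated minus control) taken as day 14 minus day 1. Ten mice per group.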
# [3] = test system: Mus musculus; assay: The toxicity day was evaluated on day 5 for L1210 tumor cells of test animals dosed with 200 mg/kg of compound; 0/6; format: functional
# Method in brief: (§1)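 L1210 leukaemia, 10^5 cells, implanted ip on day 0. Freshly prepared saline suspension dosed ip daily on days 1-5. Toxicity evaluated on day 5 as survivors over animals in the initial test group.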
# [4] = test system: Mus musculus; assay: The percent of the median survival time of test mice compared to control mice, administered with 200 mg/kg compound on day 14 for M5076 minus 1 tumor cells; format: functional
# Method in brief: (§2)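 M5076 sarcoma, 10^6 cells ip on day 0 in B6C3F1 mice. Drug given ip as a fresh saline suspension every fourth day (days 1, 5, 9, 13). % T/C is median survival of treated versus control mice, counting long-term survivors. Cures are 60-day survivors. Log cell kill is derived from this.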
# [5] = test system: Mus musculus; assay: Ability of 50 mg/kg of compound to kill L1210 tumor cells in mice is expressed as the log of the tumor cell population at the onset of treatment minus the log of the tumor cell population at the end of treatment; format: functional
# Method in brief: (§3)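 L1210 leukemia, 10^5 cells implanted ip on day 0. Drug given ip daily on days 1-5 as a saline suspension freshly prepared before each injection. Read-out is median survival of treated versus control mice (% T/C), and log cell kill is derived from it.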
# [6] = Retention time was determined; format: ADME
# [7] = test system: Mus musculus; assay: The toxicity day was evaluated on day 0 for LOX tumor cells of test animals dosed with 200 mg/kg of compound; 3/6; format: functional
# [8] = test system: Mus musculus; assay: The percent of the median survival time of test mice compared to control mice is % T/C. It is determined for mice administered with 25 mg/kg compound on day 0 for LOX 1 tumor cells.; format: functional; details: route intraperitoneal
# [9] = test system: Mus musculus; assay: Body Weight Difference (BWD) of test animals administered with 12.5 mg/kg compound is determined on day 5 for P388 tumor cells; format: functional
# Method in brief: (§4)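 P388 leukaemia: about 10^6 cells in ascitic fluid inoculated ip on day 0 (CD2F1 mice). Compound given ip in normal saline as a freshly prepared solution or suspension, once daily on days 1–5. Treated-minus-control body weight difference in g, taken as day 5 minus day 1 weight. Groups of six.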
# [10] = test system: Mus musculus; assay: The percent of the median survival time of test mice compared to control mice, administered with 25 mg/kg compound on day 5 for L1210 tumor cells; format: functional; method in brief: as §3
# [11] = test system: Mus musculus; assay: Ability of 100 mg/kg of compound to kill L1210 tumor cells in mice is expressed as the log of the tumor cell population at the onset of treatment minus the log of the tumor cell population at the end of treatment; format: functional; method in brief: as §3
# [12] = test system: Mus musculus; assay: The toxicity day was […] tumor cells of test animals dosed with 400 mg/kg of compound; 1/10; format: functional, M5076
# Method in brief: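 M5076 sarcoma, 10^6 cells, inoculated ip into B6C3F1 mice on day 0. Fresh saline suspension given ip every fourth day (days 1, 5, 9, 13). Toxicity survivors were scored on day 5 as survivors over initial group. Body-weight difference was day 14 minus day 1.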
# [13] = test system: Mus musculus; assay: The toxicity day was evaluated […] for MX-1 tumor cells of test animals dosed with 100 mg/kg of compound; 6/6; format: functional
# Method in brief: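 Human MX-1 mammary xenograft, a 1 mm3 (0.5 mg) tumor fragment implanted under the renal capsule of NCR-nu mice on day 0. Drug given ip as a fresh saline suspension on days 1, 5 and 9. Tumor size is assessed on day 11. A negative % T/C is percent shrinkage relative to the initial implant. Survivors in the toxicity group are […].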
# [14] = test system: Mus musculus; assay: Ability of 200 mg/kg of compound to kill M5076 tumor cells in mice is expressed as the log of the tumor cell population at the onset of treatment minus the log of the tumor cell population at the end of treatment; format: functional; method in brief: as §2
# [15] = test system: Mus musculus; assay: Body weight difference (BWD) of test animals administered with 60 mg/kg compound is determined on […] tumor cells; format: functional
# Method in brief: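 MX-1 human mammary xenograft: solid tumour fragment (1 mm3, 0.5 mg) placed as a subrenal capsule implant on day 0 in NCR-nu mice. Fresh saline suspension dosed ip on days 1, 5 and 9. Body weight difference in g (treated minus control) recorded. Assay evaluated on day 11. Six mice per group.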
# [16] = test system: Mus musculus; assay: Body Weight Difference (BWD) of test animals administered with 6.25 mg/kg compound is determined on day 5 for P388 tumor cells; format: functional; method in brief: as §4
# [17] = test system: Mus musculus; assay: Toxicity day evaluation was carried out on day 5 for animal dosed with 25 mg/kg compound; 6/6; format: organism-based; design: dose 25 mg/kg; details: in vivo
# [18] = test system: Mus musculus; assay: Ability of 50 mg/kg of compound to kill M5076 tumor cells in mice is expressed as the log of the tumor cell population at the onset of treatment minus the log of the tumor cell population at the end of treatment; format: functional; method in brief: as §2
# [19] = test system: Mus musculus; assay: Ability of 12.5 mg/kg of compound to kill L1210 tumor cells in mice is expressed as the log of the tumor cell population at the onset of treatment minus the log of the tumor cell population at the end of treatment; format: functional; method in brief: as §3
# [20] = test system: Mus musculus; assay: Ability of 25 mg/kg of compound to kill L1210 tumor cells in mice is expressed as the log of the tumor cell population at the onset of treatment minus the log of the tumor cell population at the end of treatment; format: functional; method in brief: as §3
# [21] = test system: Mus musculus; assay: Body weight difference (BWD) of test animals administered with 100 mg/kg compound is determined on day 5 for L1210 tumor cells; format: functional
# Method in brief: (§5)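 L1210 leukaemia: 10^5 cells implanted ip on day 0 in mice. Freshly prepared saline suspension given ip once daily on days 1–5. Body weight difference in g (treated minus control) taken as day 5 minus day 1. Six animals per dose.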
# [22] = test system: Mus musculus; assay: The toxicity day was evaluated on day 5 for L1210 tumor cells of test animals dosed with 100 mg/kg of compound; 6/6; format: functional; method in brief: as §1
# [23] = test system: Mus musculus; assay: Body weight difference (BWD) of test animals administered with 200 mg/kg compound is determined on day 5 for L1210 tumor cells; format: functional; method in brief: as §5
# [24] = test system: Mus musculus; assay: Toxicity day evaluation was carried out on day 5 for animal dosed with 12.5 mg/kg compound; 6/6; format: organism-based; design: dose 12.5 mg/kg; details: in vivo
# [25] = test system: Mus musculus; assay: Toxicity day evaluation was carried out on day 5 for animal dosed with 50 mg/kg compound; 6/6; format: organism-based; design: dose 50 mg/kg; details: in vivo
# [26] = test system: Mus musculus; assay: The toxicity day was evaluated on day 0 for LOX tumor cells of test animals dosed with 50 mg/kg of compound; 6/6; format: functional
# [27] = test system: Mus musculus; assay: The toxicity day was evaluated on day 0 for LOX tumor cells of test animals dosed with 100 mg/kg of compound; 6/6; format: functional
# [28] = test system: Mus musculus; assay: The toxicity day was evaluated on day 5 for L1210 tumor cells of test animals dosed with 50 mg/kg of compound; 6/6; format: functional; method in brief: as §1
# [29] = test system: Mus musculus; assay: Body weight difference (BWD) of test animals administered with 25 mg/kg compound is determined on day 10 for LOX tumor cells.
smiles,measurement,setting,value
CNC(=O)OCc1nc(SC)n(C)c1COC(=O)NC,Survivors / animals tested,[1],6
same,BWD,[2],-1.2 g
same,Survivors / animals tested,[3],0
same,T/C,[4],184%
same,KE,[5],-1.94
same,TR,[6],39 min
same,Survivors / animals tested,[7],3
same,T/C,[8],219%
same,BWD,[9],-1.2 g
same,T/C,[10],111%
same,KE,[11],-0.29
same,Survivors / animals tested,[12],1
same,Survivors / animals tested,[13],6
same,KE,[14],0.98
same,BWD,[15],-1.9 g
same,BWD,[16],-0.7 g
same,Survivors / animals tested,[17],6
same,KE,[18],-1.63
same,KE,[19],-2.35
same,KE,[20],-2.23
same,BWD,[21],-1.9 g
same,Survivors / animals tested,[22],6
same,BWD,[23],-3.6 g
same,Survivors / animals tested,[24],6
same,Survivors / animals tested,[25],6
same,Survivors / animals tested,[26],6
same,Survivors / animals tested,[27],6
same,Survivors / animals tested,[28],6
same,BWD,[29],-3 g

# Reference: ChEMBL document CHEMBL1124663, “Design, synthesis, antineoplastic activity, and chemical properties of bis(carbamate) derivatives of 4,5-bis(hydroxymethyl)imidazole” (J Med Chem, 1989)
